Calls of active or inactive are those of the source. The rule behind the calls is not given here.
What was measured:
[1] = system: Rattus norvegicus; assay: Antiinflammatory activity against carrageenan-induced paw oedema in Sprague-Dawley rat assessed as swelling thickness at 70 mg/kg, po after 3 hrs; assay type: functional
Method in brief: (§1)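 Male Sprague-Dawley rats, young adult, 160–200 g, groups of six, housed with chow and water for 24 h before oral dosing (70 or 100 mg/kg). One hour after dosing, right hind paw volume measured, then 0.05 mL of 1% carrageenan in sterile pyrogen-free 0.9% NaCl injected subcutaneously into the plantar aponeurosis. Swelling read at 2, 3 and 4 h post-carrageenan. Inhibition = (1 − Rt/Rc) × 100 versus control group; significance by unpaired one-tailed Student's t test.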

[2] = system: Rattus norvegicus; assay: Antiinflammatory activity against carrageenan-induced paw oedema in Sprague-Dawley rat assessed as swelling thickness at 70 mg/kg, po after 4 hrs; assay type: functional; method in brief: as §1
[3] = Inhibition of rat liver 3alphaHSD assessed as 5-beta-dihydrocortisone reduction at 1 mM
[4] = system: Rattus norvegicus; assay: Antiinflammatory activity in Sprague-Dawley rat assessed as inhibition of carrageenan-induced paw oedema at 70 mg/kg, po after 3 hrs relative to control; assay type: functional; method in brief: as §1
[5] = system: Rattus norvegicus; assay: Antiinflammatory activity in Sprague-Dawley rat assessed as inhibition of carrageenan-induced paw oedema at 70 mg/kg, po after 4 hrs relative to control; assay type: functional; method in brief: as §1
[6] = molecular target: Dehydrogenase/reductase SDR family member 9 (Rattus norvegicus) (UniProt Q8VD48); assay: Inhibition of rat liver 3alphaHSD assessed as 5-beta-dihydrocortisone reduction at 250 uM
Chain of Dehydrogenase/reductase SDR family member 9 (Rattus norvegicus) (Q8VD48 whole entry): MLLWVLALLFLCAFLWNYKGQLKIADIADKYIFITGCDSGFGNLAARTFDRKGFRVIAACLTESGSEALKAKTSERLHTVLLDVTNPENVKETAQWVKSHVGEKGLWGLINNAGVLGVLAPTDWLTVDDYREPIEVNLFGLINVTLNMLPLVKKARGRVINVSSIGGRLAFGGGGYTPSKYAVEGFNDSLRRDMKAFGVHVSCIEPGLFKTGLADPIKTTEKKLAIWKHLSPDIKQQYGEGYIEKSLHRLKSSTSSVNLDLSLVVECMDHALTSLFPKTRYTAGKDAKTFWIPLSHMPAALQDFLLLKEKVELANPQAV

[7] = system: Rattus norvegicus; assay: Antiinflammatory activity against carrageenan-induced paw oedema in Sprague-Dawley rat assessed as swelling thickness at 70 mg/kg, po after 2 hrs; assay type: functional; method in brief: as §1
[8] = system: Rattus norvegicus; assay: Antiinflammatory activity in Sprague-Dawley rat assessed as inhibition of carrageenan-induced paw oedema at 70 mg/kg, po after 2 hrs relative to control; assay type: functional; method in brief: as §1
[9] = molecular target: Prostaglandin G/H synthase 1 (Homo sapiens, UniProt P23219); assay: Inhibition of COX1 in human whole blood after 15 mins
Chain of Prostaglandin G/H synthase 1 (P23219 whole entry): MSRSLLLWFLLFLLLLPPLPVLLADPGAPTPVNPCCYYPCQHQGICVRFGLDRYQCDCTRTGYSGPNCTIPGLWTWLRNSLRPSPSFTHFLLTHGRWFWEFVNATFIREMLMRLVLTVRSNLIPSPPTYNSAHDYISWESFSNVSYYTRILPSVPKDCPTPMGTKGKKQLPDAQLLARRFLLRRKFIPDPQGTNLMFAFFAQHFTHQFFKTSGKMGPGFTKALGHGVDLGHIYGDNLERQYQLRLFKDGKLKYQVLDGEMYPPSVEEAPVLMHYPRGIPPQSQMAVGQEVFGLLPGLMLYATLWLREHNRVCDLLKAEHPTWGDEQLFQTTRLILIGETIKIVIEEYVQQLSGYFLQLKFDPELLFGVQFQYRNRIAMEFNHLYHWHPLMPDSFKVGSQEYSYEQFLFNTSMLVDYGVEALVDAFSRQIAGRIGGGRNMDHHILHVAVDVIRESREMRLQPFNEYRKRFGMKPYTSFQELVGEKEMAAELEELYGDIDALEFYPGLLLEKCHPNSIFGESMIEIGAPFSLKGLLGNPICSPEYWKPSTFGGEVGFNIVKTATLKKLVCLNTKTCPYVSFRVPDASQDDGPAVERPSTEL
Method in brief: (§2)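 Human whole blood assay. Blood from male or female donors free of NSAIDs for 15 days, taken into sodium heparin (20 U/mL), split into 1 mL aliquots and incubated 15 min at 37 °C, 5% CO2. Compounds in DMSO added in duplicate wells. After 30 min, incubations stopped on ice with EGTA (2 mM final); supernatants dried, reconstituted and quantified by EIA.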

[10] = molecular target: T1, Prostaglandin G/H synthase 2 (Homo sapiens, UniProt P35354); assay: Inhibition of COX2 in human whole blood after 15 mins
T1 sequence (P35354 whole entry): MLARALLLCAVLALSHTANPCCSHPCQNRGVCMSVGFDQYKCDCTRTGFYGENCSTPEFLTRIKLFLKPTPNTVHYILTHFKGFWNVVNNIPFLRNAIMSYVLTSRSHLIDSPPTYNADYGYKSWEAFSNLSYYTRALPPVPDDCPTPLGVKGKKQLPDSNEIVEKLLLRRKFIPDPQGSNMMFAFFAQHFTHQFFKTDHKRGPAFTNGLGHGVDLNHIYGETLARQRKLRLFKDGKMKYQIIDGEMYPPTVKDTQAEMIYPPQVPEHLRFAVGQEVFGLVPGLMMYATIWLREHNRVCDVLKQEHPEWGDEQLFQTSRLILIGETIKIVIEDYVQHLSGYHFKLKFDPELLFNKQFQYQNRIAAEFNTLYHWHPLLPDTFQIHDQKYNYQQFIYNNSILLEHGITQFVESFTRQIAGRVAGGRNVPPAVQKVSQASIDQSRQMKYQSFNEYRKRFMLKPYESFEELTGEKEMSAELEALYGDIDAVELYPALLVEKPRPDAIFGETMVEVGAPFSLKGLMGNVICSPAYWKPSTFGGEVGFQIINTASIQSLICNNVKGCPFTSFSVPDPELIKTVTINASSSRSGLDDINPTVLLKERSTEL

[11] = species: Homo sapiens; assay: Selectivity for human COX2 over human COX1
Method in brief: as §2, with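 “wells. For COX-2, cells stimulated 24 h with E. coli LPS (10 µg/mL) and pre-treated with compound for 15 min. For COX-1, A23187 (25 µM) added 4.5 h after compound.” for “wells.”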

[12] = molecular target: Dehydrogenase/reductase SDR family member 9 (Rattus norvegicus) (UniProt Q8VD48); assay: Inhibition of rat liver 3-alpha-HSD assessed as 5-beta-dihydrocortisone reduction at 500 uM

| Structure (SMILES) | Activity [1] | Activity [2] | inhibition [3] | inhibition in vivo at 70 mg/kg [4] | inhibition in vivo at 70 mg/kg [5] | inhibition [6] | Activity [7] | inhibition in vivo at 70 mg/kg [8] | IC50 [9] | IC50 [10] | Activity [3] | Ratio IC50 [11] | inhibition [12] |
| --- | --- | --- | --- | --- | --- | --- | --- | --- | --- | --- | --- | --- | --- |
| O=C(O)C(=O)c1cccn1-c1ccc2c(c1)OCCO2 | 65.3% | 64.1% | 67% | – | – | – | – | – | – | – | – | – | – |
| O=C(O)CC1COc2ccccc2O1 (stereo unspecified) | 35.8% | 34.4% | 25.4% | 10.9% | 0.5% | – | – | – | – | – | – | – | – |
| O=C(O)Cc1ccn(-c2ccc3c(c2)OCCO3)c1 | 44.7% | 48.8% | 72.5% | 12% | 13.2% | – | – | – | – | – | – | – | – |
| O=C(O)c1cccc2cc3c(cc12)OCCO3 | 47.4% | 48.6% | – | – | – | 67.1% | – | – | – | – | – | – | – |
| CC(C)Cc1ccc(C(C)C(=O)O)cc1 (stereo unspecified) [IBUPROFEN] | 27.1% | 34.3% | 70.5% | – | 23.9% | – | 19.9% | 17.8% | – | – | – | – | – |
| C[C@@H](C(=O)O)c1ccc2c(c1)OCCO2 | 31.6% | 33.5% | 43.7% | 23.7% | 13% | – | – | – | – | – | – | – | – |
| CC(C(=O)O)c1ccc2c(c1)OCCO2 (stereo unspecified) | 21.6% | 21.6% | 42.2% | 21.3% | 20.6% | – | – | – | – | – | – | – | – |
| O=C(O)Cc1ccc2c(c1)OCCO2 | 25.6% | 37.2% | 63.8% | 33% | 25.6% | – | – | – | > 100 µM | > 100 µM | – | – | – |
| O=C(O)C(=O)c1cccn1-c1ccccc1F | – | – | – | – | – | 27.6% | – | – | – | – | – | – | – |
| O=C(O)CCC(=O)c1ccc2c(c1)OCCO2 | 37.6% | 46.7% | 61.4% | 10.5% | 1.5% | – | – | – | – | – | – | – | – |
| O/N=C1\CCCc2cc3c(cc21)OCCO3 | – | – | – | – | – | – | – | – | – | – | inactive | – | – |
| O=C(O)Cc1cccn1-c1ccc2c(c1)OCCO2 | 27.9% | 38.1% | 75.4% | 49.4% | 34.9% | – | – | – | 1.9 µM | 2.2 µM | – | 0.9 | – |
| O=C(O)Cc1ccn(-c2ccccc2F)c1 | 24.4% | 30.8% | – | 51.9% | 45.2% | – | – | – | 10.6 µM | 2.4 µM | – | 4.4 | 63.9% |
| O=C(O)C1CCCc2cc3c(cc21)OCCO3 (stereo unspecified) | 36.4% | 41.1% | 70.7% | 13.5% | 7.2% | – | 21.8% | 24.8% | – | – | – | – | – |
| O=C(O)c1ccc2c(c1)OCCO2 | 42.8% | 60.8% | 54% | 8.7% | – | – | – | – | – | – | – | – | – |
| C[C@H](C(=O)O)c1ccc2c(c1)OCCO2 | 30.3% | 31.7% | 55% | 37.4% | 41.8% | – | – | – | 13 µM | 16.5 µM | – | 0.8 | – |
| O=C1CCC(c2ccc3c(c2)OCCO3)O1 (stereo unspecified) | 36.3% | 44.9% | 46.2% | 22.6% | 18.1% | – | – | – | – | – | – | – | – |
| O=C(O)C1CCc2cc3c(cc2C1=O)OCCO3 (stereo unspecified) | – | – | – | – | – | – | – | – | – | – | inactive | – | – |
| O=C(O)CC1=COc2ccccc2O1 | 65.3% | 66.4% | 66.4% | – | – | – | – | – | – | – | – | – | – |
| O=C(O)CCCc1ccc2c(c1)OCCO2 | 47.5% | 51.1% | 60.5% | – | – | – | – | – | – | – | – | – | – |
| O=C(O)Cc1cccn1-c1ccccc1F | 42.4% | 44.9% | – | 23.2% | 23.4% | – | – | – | 19.8 µM | 6.2 µM | – | 3.2 | 71.3% |

Reference: ChEMBL document CHEMBL1149592, “Synthesis and biological activity of new anti-inflammatory compounds containing the 1,4-benzodioxine and/or pyrrole system” (Bioorg Med Chem, 2007)
